Results from paper PMC9939360 (Acta Pharmaceutica Sinica. B, 2022).
Read-outs that look alike come from different tables or passages of the source. Marks after values point to notes of the source that are not given here.

Experiments:
M4 [1] = conditions: rhesus monkeys; cited from earlier work
M4 [2] = conditions: humans; cited from earlier work
hM4 mAChR [3] = target: T1, hM4 mAChR (Homo sapiens, UniProt P08173); assay type: binding; conditions: for LogαACh (logarithm of the binding cooperativity factor between M4-PAMs and ACh): CHO cells stably expressing hM4, mean ± SEM
T1 sequence (P08173 1-479): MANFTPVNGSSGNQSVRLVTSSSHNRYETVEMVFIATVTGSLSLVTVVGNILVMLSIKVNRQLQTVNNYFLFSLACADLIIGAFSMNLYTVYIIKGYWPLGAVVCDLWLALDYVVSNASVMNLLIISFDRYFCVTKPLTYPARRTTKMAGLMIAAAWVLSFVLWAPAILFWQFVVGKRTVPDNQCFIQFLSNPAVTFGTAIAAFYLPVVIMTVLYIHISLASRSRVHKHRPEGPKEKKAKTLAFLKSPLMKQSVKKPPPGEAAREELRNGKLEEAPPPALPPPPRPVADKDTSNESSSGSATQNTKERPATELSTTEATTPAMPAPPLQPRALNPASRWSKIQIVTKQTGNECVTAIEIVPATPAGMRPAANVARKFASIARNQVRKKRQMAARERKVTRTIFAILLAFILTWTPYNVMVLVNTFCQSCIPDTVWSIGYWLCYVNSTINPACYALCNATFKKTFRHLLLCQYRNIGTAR
Outline: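 Intact FlpIn CHO cells stably expressing human M4 were grown in DMEM/5% FBS, plated at 20,000 per well and grown overnight at 37 °C. After PBS washes, cells were incubated with an ACh concentration series, with or without increasing test compound concentrations, plus [3H]-NMS (~0.1 nmol/L). Atropine (10 μmol/L) defined nonspecific binding. Cells were washed with ice-cold 0.9% NaCl and counted by scintillation. KB and α came from an allosteric ternary complex model fit.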

hM4 mAChR [4] = target: T1, hM4 mAChR; experiment: [35S]-GTPγS binding assay with ACh, operational model of allosterism; assay type: biochemical; conditions: mean ± SEM; for LogβACh (logarithm of the activation cooperativity factors between ACh and M4-PAMs): determined by subtracting (α) from the (αβ) parameters; for LogαβACh (logarithm of the operational functional cooperativity factors between ACh and M4-PAMs) / Logτ (logarithm of the operational efficacy parameter of M4-PAMs as allosteric agonists): hM4 membranes
Outline: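 Membranes from FlpInCHO cells stably expressing wild-type human M4, 15 μg per assay, preincubated 60 min at 30 °C with 10 μmol/L GDP and ACh (10 nmol/L–10 mmol/L), with or without M4-PAMs (0.1–10 μmol/L). [35S]GTPγS (1 nmol/L, as added) then given for 30 min at 30 °C. Bound label collected on GF/B filters and counted by scintillation. Data fitted to an operational model of allosterism and agonism.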

M1, M2, M3 and M5 = experiment: Tango assay, selectivity over other muscarinic subtypes; assay type: cell-based
Outline: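 HEK293 cells stably carrying a tTA-dependent luciferase reporter and a β-arrestin2–TEV fusion were kept in DMEM/10% FBS with puromycin and hygromycin B at 37 °C, 5% CO2. They were transfected, then replated on day 3 at 15,000–20,000 cells/well on poly-L-lysine. On day 4 test compound was added in HEPES/1× HBSS buffer, pH 7.4. On day 5, Bright-Glo luminescence was read after 15–20 min at room temperature (RLU). Carbachol served as reference agonist.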

Compound	peak striatal SUV (M4 [1])	peak striatal SUV (M4 [2])	Kb (hM4 mAChR [3]) [nM]	LogαACh (logarithm of the binding cooperativity factor between M4-PAMs and ACh) (hM4 mAChR [3])	LogβACh (logarithm of the activation cooperativity factors between ACh and M4-PAMs) (hM4 mAChR [4])	LogαβACh (logarithm of the operational functional cooperativity factors between ACh and M4-PAMs) (hM4 mAChR [4])	Logτ (logarithm of the operational efficacy parameter of M4-PAMs as allosteric agonists) (hM4 mAChR [4])	selectivity over other muscarinic acetylcholine receptor subtypes (M1, M2, M3 and M5)
CC1(Cn2cc(-c3ccc(C#N)nc3-c3ccc4c(c3)C(=O)N([11CH3])C4)cn2)CCCC1 [[^11C]MK-6884]	ca. 1.2	ca. 2.5	–	–	–	–	–	–
Cc1ccc(-c2cnn(CC3CCCC3)c2)c(-c2ccc3c(c2)C(=O)N(C)C3)n1 [Compound 10, 6-(3-(1-(cyclopentylmethyl)-1H-pyrazol-4-yl)-6-methylpyridin-2-yl)-2-methylisoindolin-1-one]	–	–	316	1.6 ± 0.2	0.4 ± 0.2	2.0 ± 0.2	0.7 ± 0.0	–
Cc1ccc(-c2cnn(CC3CCCC3)c2)c(-c2ccc3c(c2)C(=O)NC3)n1 [Compound 11, 6-(3-(1-(cyclopentylmethyl)-1H-pyrazol-4-yl)-6-methylpyridin-2-yl)isoindolin-1-one]	–	–	501	1.4 ± 0.2	0.5 ± 0.3	1.9 ± 0.2	0.5 ± 0.0	–
N#Cc1ccc(-c2cnn(CC3CCCC3)c2)c(-c2ccc3c(c2)C(=O)N(CCCF)C3)n1 [Compound 13, 5-(1-(cyclopentylmethyl)-1H-pyrazol-4-yl)-6-(2-(3-fluoropropyl)-3-oxoisoindolin-5-yl)picolinonitrile]	–	–	398	1.6 ± 0.2	0.8 ± 0.2	2.4 ± 0.2 ^f	0.6 ± 0.0	–
CN1Cc2ccc(-c3nc(C#N)ccc3-c3cnn(CC4CCCC4)c3)cc2C1=O [Compound 8, 5-(1-(cyclopentylmethyl)-1H-pyrazol-4-yl)-6-(2-methyl-3-oxoisoindolin-5-yl)picolinonitrile]	–	–	398	1.7 ± 0.3	0.1 ± 0.3	1.9 ± 0.2	0.3 ± 0.0	–
N#Cc1ccc(-c2cnn(CC3CCCC3)c2)c(-c2ccc3c(c2)C(=O)N(CCF)C3)n1 [Compound 12, 5-(1-(cyclopentylmethyl)-1H-pyrazol-4-yl)-6-(2-(2-fluoroethyl)-3-oxoisoindolin-5-yl)picolinonitrile]	–	–	398	1.4 ± 0.1	1.1 ± 0.2	2.5 ± 0.1 ^f	0.5 ± 0.0	selective
